# According to ChEMBL document CHEMBL4715748, “Synthesis and biological investigation of new equatorial (β) stereoisomers of 3-aminotropane arylamides with atypical antipsychotic profile” (Bioorg Med Chem, 2016):
# pKi: −log10 of the molar value.
# Experiments:
# [1] = target: D(2) dopamine receptor (Rattus norvegicus, UniProt P61169); assay: Displacement of [3H] Spiperone from rat striatum dopamine D2 receptor measured after 30 mins by liquid scintillation counter method
# Method in brief: (§1)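 Competition binding in rat brain tissue membranes against D2, 5-HT1A and 5-HT2A sites; Ki reported as mean ± S.E.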
# [2] = target: T1, 5-hydroxytryptamine receptor 1A (Rattus norvegicus, UniProt P19327); assay: Displacement of [3H]-8-OH-DPAT from rat cerebral cortex 5HT1A receptor measured after 15 mins by liquid scintillation counter method
# T1 sequence (P19327 whole entry): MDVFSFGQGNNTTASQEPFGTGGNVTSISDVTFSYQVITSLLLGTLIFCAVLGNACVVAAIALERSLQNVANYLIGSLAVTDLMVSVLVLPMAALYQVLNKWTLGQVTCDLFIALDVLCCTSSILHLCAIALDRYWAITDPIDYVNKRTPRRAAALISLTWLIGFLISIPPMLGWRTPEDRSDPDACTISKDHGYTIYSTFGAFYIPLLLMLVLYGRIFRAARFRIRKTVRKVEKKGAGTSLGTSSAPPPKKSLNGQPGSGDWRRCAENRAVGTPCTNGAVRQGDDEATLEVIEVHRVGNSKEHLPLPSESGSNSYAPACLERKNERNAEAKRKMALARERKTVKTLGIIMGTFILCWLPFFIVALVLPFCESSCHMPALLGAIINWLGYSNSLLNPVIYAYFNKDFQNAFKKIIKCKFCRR
# [3] = target: 5-hydroxytryptamine receptor 2A (Rattus norvegicus, UniProt P14842); assay: Displacement of [3H]-ketanserin from rat cerebral cortex 5HT2A receptor measured after 20 mins by liquid scintillation counter method; method in brief: as §1
# Chain of 5-hydroxytryptamine receptor 2A (P14842 whole entry): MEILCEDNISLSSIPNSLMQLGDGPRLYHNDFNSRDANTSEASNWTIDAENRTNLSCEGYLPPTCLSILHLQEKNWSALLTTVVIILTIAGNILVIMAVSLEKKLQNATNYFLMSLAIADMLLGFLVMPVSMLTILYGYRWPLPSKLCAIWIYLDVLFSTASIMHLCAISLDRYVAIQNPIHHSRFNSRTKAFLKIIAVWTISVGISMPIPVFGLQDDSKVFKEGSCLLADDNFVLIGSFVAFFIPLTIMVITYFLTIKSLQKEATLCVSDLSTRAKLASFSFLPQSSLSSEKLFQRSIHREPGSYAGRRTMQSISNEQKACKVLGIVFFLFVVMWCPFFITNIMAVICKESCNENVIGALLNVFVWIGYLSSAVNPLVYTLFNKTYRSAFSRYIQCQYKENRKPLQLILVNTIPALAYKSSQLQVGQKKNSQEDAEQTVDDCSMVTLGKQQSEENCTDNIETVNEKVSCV
# [4] = target: Dopamine D2 receptor and Serotonin 2a receptor (D2 and 5HT2a) (Rattus norvegicus) (UniProt P61169+P14842); assay: Ratio of pKi for displacement of [3H]-ketanserin from rat cerebral cortex 5HT2A receptor measured after 20 mins by liquid scintillation counter method to pKi for displacement of [3H] Spiperone from rat striatum dopamine D2 receptor measured after 30 mins by liquid scintillation counter method
# Chain of Dopamine D2 receptor and Serotonin 2a receptor (D2 and 5HT2a) (Rattus norvegicus) (P14842 whole entry, looked up): as the sequence (P14842 whole entry) above
# Chain of Dopamine D2 receptor and Serotonin 2a receptor (D2 and 5HT2a) (Rattus norvegicus) (P61169 whole entry, looked up): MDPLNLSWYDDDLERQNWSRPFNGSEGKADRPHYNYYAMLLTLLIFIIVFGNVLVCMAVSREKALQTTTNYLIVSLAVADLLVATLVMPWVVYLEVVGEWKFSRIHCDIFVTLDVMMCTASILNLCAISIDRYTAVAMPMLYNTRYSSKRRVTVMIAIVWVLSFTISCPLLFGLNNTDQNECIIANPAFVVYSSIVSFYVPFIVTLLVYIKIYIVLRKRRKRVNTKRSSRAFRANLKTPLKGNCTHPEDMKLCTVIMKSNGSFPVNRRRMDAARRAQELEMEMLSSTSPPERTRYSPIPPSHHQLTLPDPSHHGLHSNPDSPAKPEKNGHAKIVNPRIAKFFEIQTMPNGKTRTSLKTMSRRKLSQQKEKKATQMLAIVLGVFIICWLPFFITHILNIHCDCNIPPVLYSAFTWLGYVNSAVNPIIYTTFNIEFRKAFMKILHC
# Method in brief: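 Ratio of pKi values, 5-HT2A over D2, computed from competition radioligand binding in rat brain tissue.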
# [5] = Effect on body temperature in Swiss Albino mouse assessed as rectal body temperature at 10 mg/kg, ip measured after 30 mins by thermometer (reference value: 0.16 to 0.33 degreeC); format: organism-based; details: in vivo, 0.5 h
# [6] = Effect on body temperature in Swiss Albino mouse assessed as rectal body temperature at 20 mg/kg, ip measured after 30 mins by thermometer (reference value: 0.16 to 0.33 degreeC); format: ADME, organism-based; details: in vivo, 0.5 h
# [7] = Effect on body temperature in Swiss Albino mouse assessed as rectal body temperature at 10 mg/kg, ip measured after 60 mins by thermometer (reference value: 0.33 to 0.61 degreeC); format: ADME, organism-based; details: in vivo, 1 h
# [8] = Effect on body temperature in Swiss Albino mouse assessed as rectal body temperature at 20 mg/kg, ip measured after 60 mins by thermometer (reference value: 0.33 to 0.61 degreeC); format: ADME, organism-based; details: in vivo, 1 h
# [9] = Effect on body temperature in Swiss Albino mouse assessed as rectal body temperature at 10 mg/kg, ip measured after 90 mins by thermometer (reference value: 0.18 to 0.63 degreeC); format: ADME, organism-based; details: in vivo, 1.5 h
# [10] = Effect on body temperature in Swiss Albino mouse assessed as rectal body temperature at 20 mg/kg, ip measured after 90 mins by thermometer (reference value: 0.18 to 0.63 degreeC); format: ADME, organism-based; details: in vivo, 1.5 h
# [11] = Effect on body temperature in Swiss Albino mouse assessed as rectal body temperature at 10 mg/kg, ip measured after 120 mins by thermometer (reference value: 0.15 to 1.11 degreeC); format: organism-based; details: in vivo, 2 h
# [12] = Effect on body temperature in Swiss Albino mouse assessed as rectal body temperature at 20 mg/kg, ip measured after 120 mins by thermometer (reference value: 0.15 to 1.11 degreeC); format: ADME, organism-based; details: in vivo, 2 h
# [13] = test system: Mus musculus; assay: Effect on 8-OH-DPAT-induced hypothermia in Swiss albino mouse assessed as change in rectal body temperature at 10 mg/kg, ip pretreated with compound for 45 mins followed by 8-OH-DPAT challenge and measured after 15 min by thermometer (reference value: -1.82 to -1.66 degreeC); format: functional, organism-based; details: time 60.0 min
# [14] = test system: Mus musculus; assay: Effect on 8-OH-DPAT-induced hypothermia in Swiss albino mouse assessed as change in rectal body temperature at 20 mg/kg, ip pretreated with compound for 45 mins followed by 8-OH-DPAT challenge and measured after 15 min by thermometer (reference value: -1.82 to -1.66 degreeC); format: functional, organism-based; details: time 60.0 min
# [15] = test system: Mus musculus; assay: Effect on 8-OH-DPAT-induced hypothermia in Swiss albino mouse assessed as change in rectal body temperature at 10 mg/kg, ip pretreated with compound for 45 mins followed by 8-OH-DPAT challenge and measured after 30 min by thermometer (reference value: -1.36 to -1.12 degreeC); format: functional, organism-based; details: time 75.0 min
# [16] = test system: Mus musculus; assay: Effect on 8-OH-DPAT-induced hypothermia in Swiss albino mouse assessed as change in rectal body temperature at 20 mg/kg, ip pretreated with compound for 45 mins followed by 8-OH-DPAT challenge and measured after 30 min by thermometer (reference value: -1.36 to -1.12 degreeC); format: functional, organism-based; details: time 75.0 min
# [17] = test system: Mus musculus; assay: Effect on 8-OH-DPAT-induced hypothermia in Swiss albino mouse assessed as change in rectal body temperature at 10 mg/kg, ip pretreated with compound for 45 mins followed by 8-OH-DPAT challenge and measured after 45 min by thermometer (reference value: -1.04 to -0.78 degreeC); format: functional, organism-based; details: time 90.0 min
# [18] = test system: Mus musculus; assay: Effect on 8-OH-DPAT-induced hypothermia in Swiss albino mouse assessed as change in rectal body temperature at 20 mg/kg, ip pretreated with compound for 45 mins followed by 8-OH-DPAT challenge and measured after 45 min by thermometer (reference value: -1.04 to -0.78 degreeC); format: functional, organism-based; details: time 90.0 min
# [19] = test system: Mus musculus; assay: Effect on 8-OH-DPAT-induced hypothermia in Swiss albino mouse assessed as change in rectal body temperature at 10 mg/kg, ip pretreated with compound for 45 mins followed by 8-OH-DPAT challenge and measured after 60 min by thermometer (reference value: -0.66 to -0.5 degreeC); format: functional, organism-based; details: time 105.0 min
# [20] = test system: Mus musculus; assay: Effect on 8-OH-DPAT-induced hypothermia in Swiss albino mouse assessed as change in rectal body temperature at 20 mg/kg, ip pretreated with compound for 45 mins followed by 8-OH-DPAT challenge and measured after 60 min by thermometer (reference value: -0.66 to -0.5 degreeC); format: functional, organism-based; details: time 105.0 min
# [21] = Effect on 8-OH-DPAT-induced lower lip retraction in Wistar rat at 10 mg/kg, ip pretreated with compound for 45 mins followed by 8-OH-DPAT challenge and measured after 15 mins (reference value: 2.7 to 2.8); format: functional; details: time 60 min, 1 h
# [22] = Effect on 8-OH-DPAT-induced lower lip retraction in Wistar rat at 20 mg/kg, ip pretreated with compound for 45 mins followed by 8-OH-DPAT challenge and measured after 15 mins (reference value: 2.7 to 2.8); format: functional; details: time 60 min, 1 h
# [23] = test system: Mus musculus; assay: Antipsychotic activity Swiss Albino mouse assessed as inhibition of DOI-induced head twitching by measuring number of episodes at 2.5 mg/kg, ip administered 30 mins prior to DOI stimulation (reference value: 19.63 to 19.88); format: functional; details: 0.5 h
# Method in brief: (§2)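 Male Albino Swiss mice (24–28 g) were habituated to sawdust-lined cages 20 min before the first treatment. Compounds were suspended in 1% aqueous Tween 80 and given i.p. 30 min before (±)-DOI, 2.5 mg/kg i.p. in aqueous solution. Head twitches were counted blind over 20 min, n=8 per group, mean ± SEM, one-way ANOVA with Dunnett's test.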
# [24] = test system: Mus musculus; assay: Antipsychotic activity Swiss Albino mouse assessed as inhibition of DOI-induced head twitching by measuring number of episodes at 5 mg/kg, ip administered 30 mins prior to DOI stimulation (reference value: 19.63 to 19.88); format: functional; details: 0.5 h; method in brief: as §2
# [25] = test system: Mus musculus; assay: Antipsychotic activity Swiss Albino mouse assessed as inhibition of DOI-induced head twitching by measuring number of episodes at 10 mg/kg, ip administered 30 mins prior to DOI stimulation (reference value: 19.63 to 19.88); format: functional; details: 0.5 h; method in brief: as §2
# [26] = Half life in pooled human liver microsomes assessed as parent compound remaining at 2.5 uM measured up to 45 mins in presence of NADPH by LC-MS analysis; format: ADME, Microsome
# Method in brief: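 Compound at 2.5 μM (added from 100 μM stock in 50/50 acetonitrile/water) with 1 mg/mL pooled human liver microsomes and 250 μM NADPH in 0.1 M potassium phosphate pH 7.4 at 37 °C after 5-min preincubation. Sampled at 5, 10, 15, 30, 45 min into ice-cold acetonitrile with atropine internal standard; parent quantified by LC-MS (ESI+, [M+H]+); no-NADPH controls; half-time derived.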
# Chain of D(2) dopamine receptor (P61169 whole entry): as the sequence (P61169 whole entry, looked up) above
smiles,measurement,setting,value
O=C(NC1CC2CCC(C1)N2Cc1ccc(Br)cc1)c1ccc2ccccc2c1 (stereo unspecified),pKi,[1],8.35
same,pKi,[2],6.64
same,pKi,[3],6.49
COc1cccc(CN2C3CCC2CC(NC(=O)c2ccc4ccccc4c2)C3)c1 (stereo unspecified),pKi,[1],7.59
same,pKi,[2],6.67
same,pKi,[3],6.18
same,Ratio pKi,[4],0.81
same,deltaT,[5],-0.03 °C
same,deltaT,[6],-0.1 °C
same,deltaT,[7],0.03 °C
same,deltaT,[8],0.57 °C
same,deltaT,[9],0.17 °C
same,deltaT,[10],0.81 °C
same,deltaT,[11],0.7 °C
same,deltaT,[12],1.26 °C
same,deltaT,[13],-1.52 °C
same,deltaT,[14],-1.25 °C
same,deltaT,[15],-1.32 °C
same,deltaT,[16],-1.65 °C
same,deltaT,[17],-0.87 °C
same,deltaT,[18],-1.33 °C
same,deltaT,[19],-0.6 °C
same,deltaT,[20],-0.97 °C
same,Activity,[21],2.4
same,Activity,[22],2.5
same,Activity,[23],16.63
same,Activity,[24],14.25
same,Activity,[25],9.88
same,half-life at 2.5 µM,[26],42.9 min
O=C(NC1CC2CCC(C1)N2Cc1ccccc1F)c1ccc2ccccc2c1 (stereo unspecified),pKi,[1],6.15
same,pKi,[2],6.44
same,pKi,[3],6.98
COc1cc(C(=O)NC2CC3CCC(C2)N3Cc2ccccc2)nc2ccccc12 (stereo unspecified),pKi,[1],< 5.00
same,pKi,[2],7.52
same,pKi,[3],6.31
O=C(NC1CC2CCC(C1)N2Cc1ccc(Cl)cc1)c1ccc2ccccc2c1 (stereo unspecified),pKi,[1],9.40
same,pKi,[2],5.60
same,pKi,[3],6.40
O=C(NC1CC2CCC(C1)N2Cc1cccnc1)c1ccc2ccccc2c1 (stereo unspecified),pKi,[1],5.62
same,pKi,[2],6.31
same,pKi,[3],6.32
Cc1ccccc1CN1C2CCC1CC(NC(=O)c1ccc3ccccc3c1)C2 (stereo unspecified),pKi,[1],6.93
same,pKi,[2],6.72
same,pKi,[3],5.89
O=C(NC1CC2CCC(C1)N2Cc1ccc(C(F)(F)F)cc1)c1ccc2ccccc2c1 (stereo unspecified),pKi,[1],6.20
same,pKi,[2],5.70
same,pKi,[3],< 5.00
O=C(NC1CC2CCC(C1)N2Cc1ccccc1Br)c1ccc2ccccc2c1 (stereo unspecified),pKi,[1],7.64
same,pKi,[2],6.71
same,pKi,[3],6.87
O=C(NC1CC2CCC(C1)N2Cc1ccccn1)c1ccc2ccccc2c1 (stereo unspecified),pKi,[1],5.66
same,pKi,[2],6.50
same,pKi,[3],6.23
Cc1ccc(CN2C3CCC2CC(NC(=O)c2ccc4ccccc4c2)C3)cc1 (stereo unspecified),pKi,[1],9.40
same,pKi,[2],6.14
same,pKi,[3],6.07
O=C(NC1CC2CCC(C1)N2Cc1ccccc1)c1ccc2ccccc2n1 (stereo unspecified),pKi,[1],6.23
same,pKi,[2],7.20
same,pKi,[3],6.30
O=C(NC1CC2CCC(C1)N2Cc1ccncc1)c1ccc2ccccc2c1 (stereo unspecified),pKi,[1],5.57
same,pKi,[2],5.64
same,pKi,[3],5.95
COc1ccc(CN2C3CCC2CC(NC(=O)c2ccc4ccccc4c2)C3)cc1 (stereo unspecified),pKi,[1],9.22
same,pKi,[2],5.59
same,pKi,[3],6.04
O=C(NC1CC2CCC(C1)N2Cc1cccc(C(F)(F)F)c1)c1ccc2ccccc2c1 (stereo unspecified),pKi,[1],6.66
same,pKi,[2],6.89
same,pKi,[3],6.68
O=C(NC1CC2CCC(C1)N2Cc1ccccc1C(F)(F)F)c1ccc2ccccc2c1 (stereo unspecified),pKi,[1],6.27
same,pKi,[2],6.32
same,pKi,[3],6.99
